High-throughput results as filed in PubChem.
Redox H2O2 prof = compounds producing H2O2 with reducing agent – biochemical, NIH compound library profiling, artefact control for MLSCN library redox annotation, primary screen; DTT-dependent redox cycling H2O2, phenol red/HRP absorbance; 100% = 100 µM peroxide control, 0% = buffer; activation, % at 10 µM; actives 0.03% (n = 200,000);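 active = activation of at least 50% relative to the plate's high and low controls in the primary single-dose screen; inactive = activation below 50%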;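 also: compound incubated with DTT at 0.8 mM final as the reducing agent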
FLuc inh counter = firefly luciferase enzyme inhibitors, primary screen, artefact control for luciferase-based inhibitor screens, biochemical, luminescence, ATPLite. Luciferin 4-monooxygenase (Photinus pyralis), P08659. 10 min. inhibition, % at 10 µM. actives 1.5% (n = 200,000);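 active = inhibition above about 50% when tested at 10 µM, limit read from the data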
Target sequence (P08659 whole entry, looked up): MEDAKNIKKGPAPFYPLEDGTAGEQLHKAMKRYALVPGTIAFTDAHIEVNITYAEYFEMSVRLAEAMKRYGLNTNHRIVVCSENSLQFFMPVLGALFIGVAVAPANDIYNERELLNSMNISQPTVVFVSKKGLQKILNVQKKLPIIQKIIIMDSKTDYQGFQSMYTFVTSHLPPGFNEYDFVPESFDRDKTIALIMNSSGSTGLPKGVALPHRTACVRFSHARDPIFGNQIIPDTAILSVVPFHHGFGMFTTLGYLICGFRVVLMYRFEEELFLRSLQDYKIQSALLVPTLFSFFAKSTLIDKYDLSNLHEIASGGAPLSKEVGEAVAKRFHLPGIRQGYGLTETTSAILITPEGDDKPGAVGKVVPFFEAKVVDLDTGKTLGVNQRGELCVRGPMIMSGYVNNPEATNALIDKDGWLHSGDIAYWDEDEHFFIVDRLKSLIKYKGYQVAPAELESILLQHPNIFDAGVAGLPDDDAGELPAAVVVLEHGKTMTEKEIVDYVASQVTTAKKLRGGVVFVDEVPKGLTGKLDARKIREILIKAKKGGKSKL
ABCG2 inh = ABCG2 efflux pump inhibitors, primary screen, multiplex with ABCB1, IgMXP3 cells, flow cytometry | Broad substrate specificity ATP-binding cassette transporter ABCG2 (Homo sapiens), Q9UNQ0 | JC-1 efflux | inhibition, % at 6.6 µM | actives 0.1% (n = 190,000);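 active = inhibition above 80%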;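 also: 0% = DMSO and 100% = nicardipine control wells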
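material = IgMXP3 (ABCG2) plus far-red-tagged CCRF-Adr (ABCB1) cells | amount = 3 million cells/mL, equal mix of both lines | also added = JC-1 transporter substrate | dosing = one concentration, 6.6 µM final | schedule = 10 min at 25 °C | measured by = flow cytometric JC-1 green MFI at 530 nm | read-out basis = percent efflux inhibition, scaled nicardipine 100% to DMSO 0%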
FLuc act counter = FLuc activators, initial screening, artefact control for FLuc-dependent activation tests, biochemical, ATPlite luminescence; ATPlite luciferase biochemical, 10 min; 0 = ATP-free wells, 1 = DMSO control; 200,000 tested, under 10 active; activation factor at 10 µM; Luciferin 4-monooxygenase (Photinus pyralis), P08659;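 active = luciferase activation factor, scaled between plate controls, of at least 2 with compound at 10 µM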
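Assay system: Luciferase/luciferin detection reagent, cell-free biochemical luciferase assay / Also added: ATP substrate / Schedule: 10 min at ambient temperature / Measured by: luminescence measurement of luciferase light output / Benchmarks: low control with PBS replacing ATP, high control enzyme plus ATP without compound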
ABCB1 block = ABCB1 efflux pump inhibitors, primary screen, cell-based, multiplex, flow cytometry, ABCG2 counter-screen. ATP-dependent translocase ABCB1 (Homo sapiens), P08183. CCRF-Adr cells, JC-1 efflux. inhibition, % at 6.6 µM. actives 0.067% (n = 190,000). AID 1326, 2008; in the data active = inhibition above about 40%;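 also: 0% = vehicle and 100% = reference inhibitor; higher value means more JC-1 retained so stronger ABCB1 efflux block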
Measles CPE = compounds protecting cells from measles virus cytopathic effect, primary screen, measles RdRp inhibitor project, single point, MLSMR library, absorbance; Measles virus-infected cells, CPE protection; protection (pct of control), % at 4 µM; actives 1.5% (n = 140,000); AID 841, 2007; in the data active = protection mostly above about 24%, no sharp cut-off; inactive = mostly below about 26%
Starred values were filed as active, the others as inactive. Sampled rows, rich in hits. Any-hit rate of the full collection: about 2.7%.

Nc1nc(-c2ccccc2)cs1 was read as Redox H2O2 prof 0, FLuc inh counter -2, ABCG2 inh 0, FLuc act counter 1, ABCB1 block 0 and Measles CPE 5.
Screening O=C(COC(=O)c1cccnc1Cl)c1ccc(Cl)cc1Cl returned Redox H2O2 prof -4, FLuc inh counter 78*, ABCG2 inh 2, FLuc act counter 0.2, ABCB1 block 0 and Measles CPE 13.
Screening COC(=O)c1sccc1NC(=O)Cn1cnc2c1c(=O)n(C)c(=O)n2C returned Redox H2O2 prof 1, FLuc inh counter -3, ABCG2 inh 1, FLuc act counter 1, ABCB1 block 0 and Measles CPE 40.
CCOc1ccc(-c2cc(C(=O)NCCCN3CCN(CC)CC3)c3ccccc3n2)cc1 was read as Redox H2O2 prof 0, FLuc inh counter 67*, ABCG2 inh 2, FLuc act counter 0.3, ABCB1 block 1 and Measles CPE 7.
`O=C(N/N=C/c1ccc2c(c1)OCO2)c1sc2cccc(Cl)c2c1Cl` gave Redox H2O2 prof -5, FLuc inh counter -5, ABCG2 inh -2, FLuc act counter 1.1, ABCB1 block -1 and Measles CPE 12.
Screening Cc1ccnc(NC(=O)c2ccc3c(c2)OCO3)c1 returned Redox H2O2 prof -1, FLuc inh counter 92*, ABCG2 inh 3, FLuc act counter 0.1 and ABCB1 block 0.
Screening N/C(=N\OC(=O)CCC1CCCCC1)c1cccnc1 returned Redox H2O2 prof -14, FLuc inh counter 63*, ABCG2 inh 1, FLuc act counter 0.4, ABCB1 block 0 and Measles CPE 3.
Screening Nc1nc(Nc2ccc(Cl)cc2)nc2ccccc12 returned Redox H2O2 prof 0, FLuc inh counter 93*, ABCG2 inh 1, FLuc act counter 0.1, ABCB1 block 0 and Measles CPE 2.
Screening O=C(Nc1ccccc1SCC1CSc2nc3ccccc3c(=O)n21)c1ccccc1 (configuration not stated) returned Redox H2O2 prof -3, FLuc inh counter -6, ABCG2 inh -1, FLuc act counter 1.1, ABCB1 block -3 and Measles CPE 4.
Screening O=C(OCC(=O)c1ccc[nH]1)c1ccc2ccccc2n1 returned Redox H2O2 prof 0, FLuc inh counter 13, ABCG2 inh 25, FLuc act counter 0.9 and ABCB1 block 0.
For CCN=c1scc(-c2ccc(F)cc2)n1/N=C/c1ccccn1 the results were Redox H2O2 prof 0, FLuc inh counter 17, ABCG2 inh 4, FLuc act counter 0.8 and ABCB1 block 1.
Screening Cc1c(C(=O)O)oc2c1/C(=N\O)CC(C)(C)C2 returned Redox H2O2 prof 0, FLuc inh counter -2, ABCG2 inh 3, FLuc act counter 1, ABCB1 block 1 and Measles CPE 44*.
`O=C(COc1ccc([N+](=O)[O-])cc1)N(Cc1ccccc1)Cc1ccccc1` gave Redox H2O2 prof 0, FLuc inh counter -4, ABCG2 inh 7, FLuc act counter 1, ABCB1 block 2 and Measles CPE 32*.
For CCOC(=O)c1c(-c2ccc(C)o2)csc1NC(=S)NC(=O)N(C)C the results were Redox H2O2 prof -4, FLuc inh counter -5, ABCG2 inh 1, FLuc act counter 1, ABCB1 block 0 and Measles CPE 7.
`O=C(O)CCC(=O)Nc1ccc(N=Nc2ccccc2)cc1` gave Redox H2O2 prof -1, FLuc inh counter 18, ABCG2 inh 0, FLuc act counter 0.8 and ABCB1 block 0.
`C=CCOc1ccc(/C=N/Nc2ccccn2)cc1OC` gave Redox H2O2 prof -1, FLuc inh counter 49, ABCG2 inh 4, FLuc act counter 0.5 and ABCB1 block 1.
O=c1[nH]c(=O)n(CCO)c2nnn(Cc3ccccc3)c12 was read as Redox H2O2 prof -1, FLuc inh counter -2, ABCG2 inh 25, FLuc act counter 1, ABCB1 block 0 and Measles CPE 30*.
For CCOc1ccc(-c2cn3ccccc3n2)cc1[N+](=O)[O-] the results were Redox H2O2 prof 0, FLuc inh counter 78*, ABCG2 inh 20, FLuc act counter 0.2, ABCB1 block 1 and Measles CPE 12.
For COc1ccc(C(=O)Nc2nc3c(s2)CCCC3)cc1S(=O)(=O)N1CCCc2ccccc21 the results were Redox H2O2 prof 0, FLuc inh counter 4, ABCG2 inh 3, FLuc act counter 1, ABCB1 block 0 and Measles CPE 36*.
CCOC(=O)C1(C)NC(c2cccs2)C2C(=O)N(c3ccccc3)C(=O)C21 (configuration not stated) was read as Redox H2O2 prof -1, FLuc inh counter -11, ABCG2 inh 0, FLuc act counter 1.1 and ABCB1 block 0.
Screening COc1ccc(CCNS(=O)(=O)c2ccc3c(c2)CCN3C(=O)C2CC2)cc1OC returned Redox H2O2 prof 0, FLuc inh counter -2, ABCG2 inh 15, FLuc act counter 1, ABCB1 block 2 and Measles CPE 22.
`O=C(Nc1cccnc1)c1ccc(-c2ccc(Cl)cc2)o1` gave Redox H2O2 prof 0, FLuc inh counter 66*, ABCG2 inh 3, FLuc act counter 0.3 and ABCB1 block -2.
Screening Oc1ccc(Nc2nc(N3CCCC3)c3ccccc3n2)cc1 returned Redox H2O2 prof -4, FLuc inh counter -7, ABCG2 inh 2, FLuc act counter 1.1, ABCB1 block 1 and Measles CPE 7.
N/C(=N\OC(=O)c1ccc2c(c1)OCO2)c1cccc(Br)c1 was read as Redox H2O2 prof -1, FLuc inh counter 96*, ABCG2 inh -1, FLuc act counter 0 and ABCB1 block -1.
CCOC(=O)c1cnc2c(-c3ccccc3)cnn2c1C was read as Redox H2O2 prof 0, FLuc inh counter 75*, ABCG2 inh 9, FLuc act counter 0.2 and ABCB1 block -2.
